# Most compounds without a hit are left out; they make up all but 2.6% or so of the library.
# SIRT5 block – SIRT5 desuccinylase inhibitors, primary screen, biochemical, fluorescence imaging, single point, set 5 | NAD-dependent protein deacylase sirtuin-5, mitochondrial (Homo sapiens), Q9NXA8 | Purified SirT5, succinyl-peptide AMC, trypsin-coupled fluorescence | inhibition, % at 15 µM | hit rate 1.1% among 330,000 | AID 652115, 2013; in the data active means inhibition above about 15%
# FGF22 binding – binders of human FGF22 protein, primary screen, FGF22 synaptogenesis inhibitor project, biophysical, thermal shift, single point. Fibroblast growth factor 22 (Homo sapiens), Q9HCT0. recombinant FGF22 thermal shift, SYPRO orange fluorescence; percent of sucrose octasulfate shift, DMSO zero. activity (Tm shift, normalised), % at 9.99 µM. hit rate 1.5% among 340,000;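 active means mean Tm shift, scaled 0 neutral to 100 positive control, at about 1.3% or above, every replicate too, limit read from the data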
# NSD2 inh – NSD2 histone methyltransferase inhibitors, primary screen, biochemical, AlphaScreen, single concentration, set 2; NSD2 peptide methylation, 120 min; inhibition, % at 12.5 µM; hit rate 0.54% among 310,000; AID 743445, 2014; in the data active means inhibition above about 50%
# UCH37 DUB inh – inhibitors of human UCH37 deubiquitinase, primary screen, biochemical, Ub-AMC cleavage, fluorescence; purified proteasome/UCH37; inhibition, % (concentration not given with the values); hit rate 0.33% among 330,000; AID 588478, 2011;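 active means mean inhibition over replicate wells above about 20%, limit read from the data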;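 further: 0% = compound-free wells with enzyme and 100% = wells lacking proteasome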
# Target sequence (Q9Y5K5 whole entry, looked up): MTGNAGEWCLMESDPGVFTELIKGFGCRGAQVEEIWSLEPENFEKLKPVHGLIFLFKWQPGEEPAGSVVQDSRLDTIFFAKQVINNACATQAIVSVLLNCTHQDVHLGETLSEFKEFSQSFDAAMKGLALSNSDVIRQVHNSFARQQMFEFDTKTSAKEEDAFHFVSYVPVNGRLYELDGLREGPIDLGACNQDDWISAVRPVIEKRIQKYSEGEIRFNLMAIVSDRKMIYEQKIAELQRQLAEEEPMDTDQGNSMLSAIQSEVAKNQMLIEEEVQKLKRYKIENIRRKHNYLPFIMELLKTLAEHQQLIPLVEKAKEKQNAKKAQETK
#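 Material: human UCH37 enzyme supplied as purified proteasome complex. Measure: % inhibition of Ub-AMC cleavage fluorescence. Medium: pH 7.4 Tris-HCl (50 mM) with ovalbumin, ATP-MgCl2, DTT. Times: 30 min preincubation with enzyme, 25 min cleavage at room temperature. Detection: AMC fluorescence intensity at 355/460 nm.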
# CASP6 VEID inh – human caspase-6 inhibitors, primary screen, biochemical, VEID-R110 fluorescence, single point, set 2. P55212. purified caspase-6, Z-VEID-R110 cleavage fluorescence. inhibition, % at 12.5 µM. hit rate 0.53% among 350,000;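 active means mean inhibition across replicates at least about 35%, with every replicate also reaching that limit, limit read from the data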;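 further: 0% = median of neutral control wells and 100% = no fluorescence left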
# Numbers without * were called inactive; i = inactive; x = not tested or not shown; ! = a repeat was not active.
SMILES,SIRT5 block,FGF22 binding,NSD2 inh,UCH37 DUB inh,CASP6 VEID inh
O=C(CCN1CCCCCC1)c1ccccc1,x,x,5,-3,x
Cc1noc(C)c1NC(=O)N(C)C[C@@H]1Oc2ncc(C3=CCCC3)cc2C(=O)N([C@H](C)CO)C[C@@H]1C,8,0,x,x,0
O=C(CCS(=O)(=O)c1ccccc1)N1CCCc2ccccc21,17*,0,22,0,0
CCCCCc1ccc(-c2nnc(N)s2)cc1,-2,43*,-1,0,1
COc1cccc(N2CC(=O)N(c3cccc(OC)c3)CC2=O)c1,4,44*,-4,4,-1
CCN=C1S/C(=C\c2cn(C(C)=O)nc2-c2ccccc2)C(=O)N1CC,x,x,-3,4,x
COc1ccc(CC(=O)NCC2CCCN(Cc3ccccc3Cl)C2)cc1 (stereo not drawn),17*,0,-1,-1,-3
C/C=C/c1ccc2c(c1)O[C@@H](CN(C)C(=O)CC1CC1)[C@H](C)CN([C@H](C)CO)S2(=O)=O,2,0,x,x,4
CCn1cc(-c2ccnc3cc(C(=O)O)nn23)c(C)n1,-14,43*,-7,i,1
CCCC(=O)Nc1ccc2c(c1)C(=O)N(C)C[C@@H](OC)[C@@H](C)CN(C(=O)CN(C)C)[C@H](C)CO2,-2,0,x,x,x
COC(=O)C[C@H]1CC[C@@H]2[C@H](COc3ccc(NC(=O)c4cnccn4)cc3C(=O)N2C)O1,-2,0,x,x,57*
COc1cccc(N2CC(C(=O)Nc3nnc(SCC(=O)N4CCCC4)s3)CC2=O)c1 (stereo not drawn),17*,0,2,-2,4
COc1ccc(NC(=O)Nc2ccc3c(c2)C(=O)N([C@@H](C)CO)C[C@H](C)[C@H](CN(C)Cc2ccc(Cl)c(Cl)c2)O3)cc1,19*,0,x,x,0
CCOC(=O)/C(C#N)=C1/C=C(C)c2ccccc2N1,x,43*,-1,x,1
COc1ccc2c3c([nH]c2c1)[C@@H](CO)N(CC1CC1)CC31CN(S(=O)(=O)c2cccc(F)c2)C1,0,0,x,x,1
C[C@H]1CN([C@@H](C)CO)C(=O)Cc2cc(N(C)C)ccc2O[C@@H]1CN(C)C(=O)NC1CCCCC1,x,-1,x,x,0
Cc1ccc(C(=O)N/N=C/C=C/c2ccccc2)o1,6,0,0,x,-3
COCCN(C(=O)c1cc2c(s1)CCCCC2)c1c(N)n(CC(C)C)c(=O)[nH]c1=O,-6,0,-1,3,6
Cn1c(=O)c2cc(NC(=S)NC3CC3)ccc2n1Cc1ccccc1,x,0,16,x,58*
CCOC(=O)CSc1nc2cc(OCC)ccc2cc1C#N,21*,x,-2,-88,-2
CO[C@H]1CN(C)C(=O)c2cc(C#N)ccc2OC[C@H]2O[C@H](CC[C@H]2OC)CCN(C)C(=O)[C@H]1C,-3,0,x,x,-1
COc1cccc(CNC(=O)[C@@H]2CCCN2)c1,25*,0,x,x,-2
CCOc1ccc(CN2CCN(C(=O)c3cccc(F)c3)CC2)cc1,19*,0,2,1,1
C[C@@H]1CCCCO[C@@H](CN(C)C(=O)Nc2ccccc2)[C@H](C)CN([C@@H](C)CO)C(=O)c2cc(NS(=O)(=O)c3ccc(F)cc3)ccc2O1,x,0,x,x,x
CO[C@@H]1CN(C)C(=O)c2ccc(NC(=O)C3CC3)cc2OC[C@@H](C)N(Cc2cc(F)ccc2F)C[C@H]1C,-1,0,x,x,-3
O=C(Cn1c(-c2ccccc2)c[n+]2ccsc12)c1ccccc1,-3,0,-2,-1,-3
CN(C)C(=O)c1cccc(-c2ccc(C3[C@@H]4CN(C(=O)c5ccccn5)C[C@H]3N4)cc2)c1 (stereo partly drawn),22*!,x,x,x,2
COc1ccccc1NC(=O)N1CCCCN2[C@H](CO)[C@H](c3ccc(-c4cccc(F)c4)cc3)[C@@H]2C1,16*,-1,x,x,4

# Assay outcomes from PubChem BioAssay.
